The subject of one data set is Escherichia coli. Description: Antibacterial activity against Escherichia coli K-12 W3110 ATCC 27325 incubated for 16 hrs under shaking condition. Type of data set: functional. The following applies: K-12 substr. W3110 ATCC 27325, 16 h. The method in brief:
(§1)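 Broth microdilution (Andrews method) in Iso-sensitest broth. Overnight cultures are adjusted to A650 0.07 (0.5 McFarland) and diluted ten-fold. Compounds come from 5 mM DMSO stocks, 2-fold serially diluted, final 2–100 μM in a 1:1 inoculum:compound mix. Incubation is 37 °C for 16 h with shaking. MIC is the lowest concentration giving complete growth inhibition, read by absorbance; triplicate.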

Data set [1] in a line: Selectivity index, ratio of ED50 for human HaCaT cells to MIC for Pseudomonas aeruginosa PAO1 ATCC 15692. Type of data set: toxicity. The following applies: read-out: Selectivity Index.
A short description of data set [2]: Selectivity index, ratio of ED50 for human HaCaT cells to MIC for Staphylococcus aureus 3R7089 strain Oxford/ATCC 9144. The format is toxicity. To be noted: read-out: Selectivity Index.
The nature of data set [3]: Selectivity index, ratio of ED50 for human HaCaT cells to MIC for Staphylococcus epidermidis clinical isolate. The format is toxicity. To be noted: read-out: Selectivity Index.
A short description of data set [4]: Selectivity index, ratio of ED50 for human HepG2 cells to MIC for Pseudomonas aeruginosa PAO1 ATCC 15692. The format is toxicity. To be noted: read-out: Selectivity Index.
The nature of data set [5]: Selectivity index, ratio of ED50 for human HepG2 cells to MIC for Staphylococcus aureus 3R7089 strain Oxford/ATCC 9144. The format is toxicity. The following applies: read-out: Selectivity Index.
Data set [6] can be described thus: Selectivity index, ratio of ED50 for human HepG2 cells to MIC for Staphylococcus epidermidis clinical isolate. Type of data set: toxicity. The following applies: read-out: Selectivity Index.
The nature of data set [7]: Cytotoxicity against human HaCaT cells assessed as reduction in cell viability pretreated for 1 hr followed by DMEM addition measured after 24 hrs by alamar blue assay. Type of data set: cell-based. The following applies: read-out: ED50. The procedure, abridged: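 HaCaT keratinocytes are grown in DMEM high glucose with 10% FBS and 1% P/S and seeded at 2x10^4 cells/well 24 h before treatment. Compound dilution series run 2–100 µM (5 mM DMSO stocks) in 50 µL for 1 h, then medium is added for 24 h at 37 °C, 5% CO2. alamarBlue is read after 1 h (Ex 540/Em 620). Triplicate, ≥2 occasions; ED50 from dose-response; amphotericin B positive control.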
A general note: The colour change of resazurin is a common sign of viable cells or microbes.

The nature of data set [8]: Cytotoxicity against human HepG2 cells assessed as reduction in cell viability pretreated for 1 hr followed by DMEM addition measured after 24 hrs by alamar blue assay. Type of data set: cell-based. The following applies: read-out: ED50. The procedure, abridged: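 HepG2 cells are kept in DMEM high glucose with 10% heat-inactivated FBS and 1% P/S at 37 °C, 5% CO2, and seeded at 2x10^4 cells/well one day ahead. They are exposed to compounds (100 to 3 µM, from 5 mM DMSO stocks) in 50 µL for 1 h. Medium is then added and cells incubated 24 h. alamarBlue is read after 2 h (Ex 560/Em 600). Triplicate on ≥2 occasions; ED50 from dose-response; DMSO negative control.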

The test system of another data set is Staphylococcus aureus. Nature of the data set: Antibacterial activity against Staphylococcus aureus 3R7089 strain Oxford/ATCC 9144 incubated for 16 hrs under shaking condition. Type of data set: functional. The following applies: 3R7089 strain Oxford/ATCC 9144, 16 h. The method in brief:
as §1

Another data set concerns Pseudomonas aeruginosa. Nature of the data set: Antibacterial activity against Pseudomonas aeruginosa PAO1 ATCC 15692 incubated for 16 hrs under shaking condition. The format is functional. To be noted: PAO1 ATCC 15692, 16 h. The procedure, abridged:
as §1

Data set [9] is described as follows: Selectivity index, ratio of ED50 for human HaCaT cells to MIC for Escherichia coli K-12 W3110 ATCC 27325. The format is toxicity. To be noted: read-out: Selectivity Index.
The nature of data set [10]: Selectivity index, ratio of ED50 for human HepG2 cells to MIC for Escherichia coli K-12 W3110 ATCC 27325. Type of data set: toxicity. To be noted: read-out: Selectivity Index.
The test system of data set [11] is Staphylococcus epidermidis. Nature of the data set: Antibacterial activity against Staphylococcus epidermidis clinical isolate incubated for 16 hrs under shaking condition. Type of data set: functional. The procedure, abridged: as §1

One may read the MIC as the lowest concentration that inhibits growth of the organism. A high value points to a need for much substance.

Converted amounts (≈) assume the structure as drawn. Square brackets hold non-standard residues; d marks the D form. Peptide text beside a SMILES is read from it. Gly(Nα-4-Cl-benzyl) = O=C(O)CNCc1ccc(Cl)cc1; Gly(N-(CH2)6NH2) = NCCCCCCNCC(=O)O; Gly(N-2-aminoethyl) = NCCNCC(=O)O; Nspe = C[C@H](NCC(=O)O)c1ccccc1; NhArg = N=C(N)NCCCCNCC(=O)O; NPentylGly = CCCCCNCC(=O)O; Nphe = O=C(O)CNCc1ccccc1; Nlys = NCCCCNCC(=O)O A value given as a limit tells only on which side of the number the result lay.

For the compound `C[C@@H](c1ccccc1)N(CC(N)=O)C(=O)CN(C(=O)CN(CCN)C(=O)CN(C(=O)CN(C(=O)CN(CCN)C(=O)CN(C(=O)CN(C(=O)CN(CCN)C(=O)CN(C(=O)CN(C(=O)CNCCN)[C@@H](C)c1ccccc1)[C@@H](C)c1ccccc1)[C@@H](C)c1ccccc1)[C@@H](C)c1ccccc1)[C@@H](C)c1ccccc1)[C@@H](C)c1ccccc1)[C@@H](C)c1ccccc1` (H-[Gly(N-2-aminoethyl)][Nspe][Nspe][Gly(N-2-aminoethyl)][Nspe][Nspe][Gly(N-2-aminoethyl)][Nspe][Nspe][Gly(N-2-aminoethyl)][Nspe][Nspe]-NH2), the MIC with Escherichia coli is greater than 100 µM. Also, the selectivity ratio in data set [1] stood at 1; in data set [2], 13; in data set [3], 13; in [4], 1; in [5] it was 21; in [6] it was 21.
As to `CCCCCNCC(=O)N(CC(=O)N(CC(=O)N(CCCCN)CC(=O)N(CC(=O)N(CC(=O)N(CCCCN)CC(=O)N(CC(=O)N(CC(=O)N(CCCCN)CC(=O)N(CC(=O)N(CC(N)=O)[C@@H](C)c1ccccc1)[C@@H](C)c1ccccc1)C(C)c1ccccc1)[C@@H](C)c1ccccc1)[C@@H](C)c1ccccc1)[C@@H](C)c1ccccc1)C(C)c1ccccc1)[C@@H](C)c1ccccc1` (single isomer, unassigned), the MIC with Escherichia coli came out at 50 µM (≈ 90.9 µg/mL); in the data set with Staphylococcus aureus it was 2 µM (≈ 3.64 µg/mL). Besides, the CC50 at 24 h in data set [7] was determined as 12 µM; in data set [8], 15 µM. For the same compound, the selectivity ratio worked out at 6 in [2], 6 in data set [3], 8 in data set [5] and 8 in data set [6].
As to `COc1ccc(CN(CC(N)=O)C(=O)CN(Cc2ccc(OC)cc2)C(=O)CN(CCCCN)C(=O)CN(Cc2ccc(OC)cc2)C(=O)CN(Cc2ccc(OC)cc2)C(=O)CN(CCCCN)C(=O)CN(Cc2ccc(OC)cc2)C(=O)CN(Cc2ccc(OC)cc2)C(=O)CN(CCCCN)C(=O)CN(Cc2ccc(OC)cc2)C(=O)CN(Cc2ccc(OC)cc2)C(=O)CNCCCCN)cc1`, the MIC against Escherichia coli and with Pseudomonas aeruginosa was greater than 100 µM each time. Further, the CC50 at 24 h in data set [8] was greater than 100 µM. Besides, the selectivity ratio turned out to be 0 in [9]; 0 in data set [1]; 14 in [2]; 21 in data set [3]; 1 in data set [10]; 1 in [4]. Moreover, the results for the selectivity ratio in data set [5] and in data set [6] were 33 and 50, respectively.
As for `C[C@@H](c1ccccc1)N(CC(N)=O)C(=O)CN(C(=O)CN(CCCCN)C(=O)CN(C(=O)CN(C(=O)CNCCCCN)[C@@H](C)c1ccccc1)[C@@H](C)c1ccccc1)[C@@H](C)c1ccccc1` (H-[Nlys][Nspe][Nspe][Nlys][Nspe][Nspe]-NH2), the MIC with Escherichia coli, against Pseudomonas aeruginosa and against Staphylococcus aureus was greater than 100 µM each time. In addition, the CC50 at 24 h in [7] and in [8] was greater than 100 µM in each case. For the same compound, the selectivity ratio in data set [9] turned out to be 1; in data set [1], 1; in [2] it was 1; in data set [3] it was 4; in [10], 1; in data set [4] it was 1. In addition, the selectivity ratio is 1 in data set [5] and 4 in data set [6].
Regarding `NCCCCCCNCC(=O)N(CC(=O)N(CC(=O)N(CCCCCCN)CC(=O)N(CC(=O)N(CC(=O)N(CCCCCCN)CC(=O)N(CC(=O)N(CC(=O)N(CCCCCCN)CC(=O)N(CC(=O)N(CC(N)=O)Cc1ccccc1)Cc1ccccc1)Cc1ccccc1)Cc1ccccc1)Cc1ccccc1)Cc1ccccc1)Cc1ccccc1)Cc1ccccc1` (H-[Gly(N-(CH2)6NH2)][Nphe][Nphe][Gly(N-(CH2)6NH2)][Nphe][Nphe][Gly(N-(CH2)6NH2)][Nphe][Nphe][Gly(N-(CH2)6NH2)][Nphe][Nphe]-NH2), the CC50 at 24 h in [7] and in data set [8] was greater than 100 µM throughout. For the same compound, the MIC in the data set on Pseudomonas aeruginosa is greater than 100 µM; in the data set with Staphylococcus aureus, 2 µM (≈ 3.64 µg/mL); in data set [11], 6 µM (≈ 10.9 µg/mL). The selectivity ratio in data set [9] turned out to be 8; in data set [1], 1; in data set [2], 50; in [3] it was 17; in data set [10] it was 8; in [4], 1. Also, the selectivity ratio in data set [5] was 50; in [6] it was 17.
Regarding `C[C@@H](c1ccccc1)N(CC(N)=O)C(=O)CN(C(=O)CN(CCCCCCN)C(=O)CN(C(=O)CN(C(=O)CN(CCCCCCN)C(=O)CN(C(=O)CN(C(=O)CNCCCCCCN)[C@@H](C)c1ccccc1)[C@@H](C)c1ccccc1)[C@@H](C)c1ccccc1)[C@@H](C)c1ccccc1)[C@@H](C)c1ccccc1` (H-[Gly(N-(CH2)6NH2)][Nspe][Nspe][Gly(N-(CH2)6NH2)][Nspe][Nspe][Gly(N-(CH2)6NH2)][Nspe][Nspe]-NH2), the CC50 at 24 h in data set [7] and in [8] was greater than 100 µM each time. Further, the MIC is greater than 100 µM against Pseudomonas aeruginosa, 3 µM (≈ 4.36 µg/mL) in the data set on Staphylococcus aureus and 2 µM (≈ 2.91 µg/mL) in data set [11]. For the same compound, the selectivity ratio came out at 4 in data set [9]; 1 in [1]; 33 in data set [2]; 50 in data set [3]; 4 in [10]; 1 in data set [4]. For the same compound, the figures for the selectivity ratio in data set [5] and in data set [6] were 33 and 50, respectively.
For `NCCCCNCC(=O)N(CC(=O)N(CC(=O)N(CCCCN)CC(=O)N(CC(=O)N(CC(=O)N(CCCCN)CC(=O)N(CC(=O)N(CC(=O)N(CCCCN)CC(=O)N(CC(=O)N(CC(N)=O)Cc1ccc(Cl)cc1)Cc1ccc(Cl)cc1)Cc1ccc(Cl)cc1)Cc1ccc(Cl)cc1)Cc1ccc(Cl)cc1)Cc1ccc(Cl)cc1)Cc1ccc(Cl)cc1)Cc1ccc(Cl)cc1` (H-[Nlys][Gly(Nα-4-Cl-benzyl)][Gly(Nα-4-Cl-benzyl)][Nlys][Gly(Nα-4-Cl-benzyl)][Gly(Nα-4-Cl-benzyl)][Nlys][Gly(Nα-4-Cl-benzyl)][Gly(Nα-4-Cl-benzyl)][Nlys][Gly(Nα-4-Cl-benzyl)][Gly(Nα-4-Cl-benzyl)]-NH2), the MIC with Escherichia coli and in the data set with Pseudomonas aeruginosa was greater than 100 µM in each case. Moreover, the selectivity ratio turned out to be 1 in data set [2], 3 in [3], 1 in data set [5] and 4 in data set [6].
Consider `NCCCCCCNCC(=O)N(CC(=O)N(CC(=O)N(CCCCCCN)CC(=O)N(CC(=O)N(CC(=O)N(CCCCCCN)CC(=O)N(CC(=O)N(CC(N)=O)Cc1ccccc1)Cc1ccccc1)Cc1ccccc1)Cc1ccccc1)Cc1ccccc1)Cc1ccccc1` (H-[Gly(N-(CH2)6NH2)][Nphe][Nphe][Gly(N-(CH2)6NH2)][Nphe][Nphe][Gly(N-(CH2)6NH2)][Nphe][Nphe]-NH2), for which the CC50 at 24 h in data set [7] and in [8] was greater than 100 µM throughout. In addition, the results for the MIC (against Pseudomonas aeruginosa; in the data set on Staphylococcus aureus; in data set [11]) were greater than 100 µM, 6 µM (≈ 8.21 µg/mL) and 3 µM (≈ 4.11 µg/mL), respectively. Also, the selectivity ratio in data set [9] stood at 2; in data set [1] it was 1; in data set [2], 17; in data set [3], 33; in [10] it was 2; in data set [4] it was 1. Further, the selectivity ratio amounted to 17 in data set [5] and 33 in data set [6].
For the compound `CCCCCNCC(=O)N(CC(=O)N(CC(=O)N(CCCCNC(=N)N)CC(=O)N(CC(=O)N(CC(=O)N(CCCCC)CC(=O)N(CC(=O)N(CC(=O)N(CCCCNC(=N)N)CC(=O)N(CC(=O)N(CC(N)=O)[C@@H](C)c1ccccc1)[C@@H](C)c1ccccc1)[C@@H](C)c1ccccc1)[C@@H](C)c1ccccc1)[C@@H](C)c1ccccc1)[C@@H](C)c1ccccc1)[C@@H](C)c1ccccc1)[C@@H](C)c1ccccc1` (H-[NPentylGly][Nspe][Nspe][NhArg][Nspe][Nspe][NPentylGly][Nspe][Nspe][NhArg][Nspe][Nspe]-NH2), the minimal inhibitory concentration (MIC) against Escherichia coli and in the data set on Pseudomonas aeruginosa was greater than 100 µM each time. For the same compound, the selectivity ratio came out at 10 in data set [2], 5 in [3], 8 in data set [5] and 4 in [6].

The values are drawn from ChEMBL document CHEMBL4261490, “Exploring the links between peptoid antibacterial activity and toxicity” (Medchemcomm, 2017).
